Activity calls are given as the source filed them. The calls are words filed in the database; no cut-off is given here.

For orientation: IC50 means the concentration at which inhibition is half-maximal.

Series [1] deals with HCT-116. The experiment in a line: In vivo inhibition of HDAC in tumor of human HCT116 cells xenografted nu/nu mouse assessed as increase in histone hyperacetylation at 50 mg/kg, po after 4 to 12 hrs by immunoblotting method. The class given is functional, organism-based. Also noted: dose 50 mg/kg. Put shortly: (§1)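 Mice bearing HCT116 xenografts were dosed intraperitoneally at 10 or 50 mg/kg, or orally at 50 mg/kg. Tumors were excised at 4, 12 and 24 h. Histone hyperacetylation in the tumors was assessed by immunoblot, n = 2.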

Series [2] in a line: Drug metabolism in human HCT116 cells protein lysate solution assessed as largazole thiol formation at 25 ug/mL after 4 hrs by HPLC-MS method. The class given is ADME, cell-based. The conditions noted are these: hct-116, 4 h.
The target of series [3] is Histone deacetylase (Homo sapiens) (UniProt Q13547+O15379+Q9UBN7+Q92769+Q9UQL6+Q8WUI4+Q9BY41+Q96DB2+P56524+Q9UKV0+Q969S8). The experiment in a line: Inhibition of HDAC in human HCT116 cells assessed as increase in histone H3 (Lys9/14) hyperacetylation at 320 pM to 10 uM after 8 to 24 hrs by immunoblotting method. Format: cell-based. The conditions noted are these: HCT-116. Put shortly:
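HCT116 cells were treated across a dose range, then harvested at 8 and 24 h post-treatment. Cellular HDAC inhibition was read as histone H3 (Lys9/14) hyperacetylation by immunoblot.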
Background: In western blotting, separated proteins are transferred to a membrane and probed.

Series [4] has as its system HCT-116. The series is described as follows: In vivo inhibition of HDAC in tumor of human HCT116 cells xenografted nu/nu mouse assessed as increase in histone hyperacetylation at 50 mg/kg, ip after 24 hrs by immunoblotting method. The class given is functional, organism-based. Further details: dose 50 mg/kg. The gist of the method: as §1
Series [5] in a line: Drug metabolism in tumor of human HCT116 cells xenografted nu/nu mouse assessed largazole thiol formation at 50 mg/kg, po by HPLC-MS method. As to conditions: in vivo.
For series [6], the system named is Serum. The experiment in a line: Drug metabolism in mouse serum assessed as largazole thiol formation after 0.25 to 1440 mins by HPLC-MS method. The class given is ADME, cell-free.
The subject of series [7] is HCT-116. The experiment in a line: In vivo inhibition of HDAC in tumor of human HCT116 cells xenografted nu/nu mouse assessed as increase in histone hyperacetylation at 10 mg/kg, ip after 24 hrs by immunoblotting method. Format: functional, organism-based. Further details: dose 10 mg/kg. The gist of the method: as §1
On the technique in general: A xenograft is tissue or cells of one species grown in another, often human tumour cells in immunodeficient mice.

A short description of series [8]: Drug level in human HCT116 cells protein lysate solution treated with 25 ug/mL compound 6 assessed as compound formation after 4 hrs by HPLC-MS method. Format: ADME, cell-based. As to conditions: hct-116, 4 h.
A short description of series [9]: Drug level in human HCT116 cells protein lysate solution treated with 25 ug/mL compound 4 assessed as compound formation after 1 hr by HPLC-MS method. Format: ADME, cell-based. As to conditions: hct-116, 1 h.
A further series concerns the target T1, Histone deacetylase 11 (Homo sapiens, UniProt Q96DB2).
T1 sequence (Q96DB2 whole entry): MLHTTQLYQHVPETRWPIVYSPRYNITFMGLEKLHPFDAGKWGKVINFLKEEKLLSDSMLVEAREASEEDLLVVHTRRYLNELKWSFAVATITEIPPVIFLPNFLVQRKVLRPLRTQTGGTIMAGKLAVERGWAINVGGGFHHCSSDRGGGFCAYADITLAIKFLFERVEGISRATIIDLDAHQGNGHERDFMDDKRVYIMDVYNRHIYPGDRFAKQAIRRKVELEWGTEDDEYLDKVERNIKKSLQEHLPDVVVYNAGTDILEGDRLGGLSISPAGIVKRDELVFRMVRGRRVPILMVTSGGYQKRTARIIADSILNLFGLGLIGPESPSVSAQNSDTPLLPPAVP
The series is described as follows: Inhibition of HDAC11 (unknown origin) incubated for 3 hrs in presence of BSA and in absence of DTT by fluorescence assay.

The nature of series [10]: Drug level in tumor of human HCT116 cells xenografted nu/nu mouse treated with 10 mg/kg, po largazole assessed as compound formation by HPLC-MS method. The class given is ADME, organism-based, Neoplasm, HCT-116. Also noted: dose 10 mg/kg, route oral. As to conditions: in vivo.
Series [11] concerns Serum. The series is described as follows: Drug metabolism in mouse serum treated with largazole assessed as compound formation after 0.25 to 1440 mins by HPLC-MS method. The class given is ADME, cell-free.
Series [12] can be described thus: Drug level in human HCT116 cells protein lysate solution treated with 25 ug/mL largazole assessed as compound formation after 30 mins by HPLC-MS method. Format: ADME, cell-based. As to conditions: hct-116, 0.5 h.

For the molecule `CC(C)[C@@H]1NC(=O)[C@]2(C)CSC(=N2)c2csc(n2)CNC(=O)C[C@@H](/C=C/CCSSC[C@H](NC(=O)OC(C)(C)C)C(=O)O)OC1=O`, in the series with HCT-116 [1], the inhibition result was “inactive”. In addition, the Drug metabolism result was “metabolite_detected” in series [2], “metabolite_notdetected” in series [5] and “metabolite_notdetected” with Serum [6]. Also, the inhibition result (in series [3]; in the series on HCT-116 [4]; in the series with HCT-116 [7]) was “Active” in each case.

With `CC(C)[C@@H]1NC(=O)[C@]2(C)CSC(=N2)c2csc(n2)CNC(=O)C[C@@H](/C=C/CCS)OC1=O` [LARGAZOLE THIOL], the Drug metabolism result (in series [8]; in [9]; in series [10]; in the series with Serum [11]; in [12]) was “metabolite_detected” each time. The IC50 at Histone deacetylase 11 was found to be 3 nM.

Source of the values: ChEMBL document CHEMBL3352121, “Modulation of Activity Profiles for Largazole-Based HDAC Inhibitors through Alteration of Prodrug Properties” (ACS Med Chem Lett, 2014).
